According to ChEMBL document CHEMBL4689842, “EUbOPEN Chemogenomics Library wave 1” (2021):

How the values were obtained:
Assay type in all cases: toxicity, cell-based
[1] = tested on: Fibroblast; assay: Multiplex assay against human fibroblast
Outline: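 Per cents of healthy-nucleus cells form the tubulin, mitochondrial-mass and membrane-permeability phenotype values. Live cells were stained at seeding with Hoechst33342, BioTracker Green Microtubule Cytoskeleton Dye, MitoTracker Red and Annexin V Alexa Fluor 680. After compound addition they were imaged on a CQ1 microscope at 37°C and 5% CO2, and CellPathfinder machine-learning gating split them into Hoechst high-intensity objects or normal cells, normal cells into healthy, pyknosed or fragmented nuclei, and pyknosed cells into mitotic or apoptotic.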

[2] = tested on: HEK-293T; assay: Incucyte cell viability with HEK293T; details: human, 10 µM, compound concentration 10 uM; also: filed as whole numbers so only -1 and 0 and 1 occur
[3] = tested on: U2OS; assay: Incucyte cell viability with U2OS; details: human, 10 µM, compound concentration 10 uM; also: filed as whole numbers so only -1 and 0 and 1 occur
[4] = 24 h, 10 µM, compound concentration 10 uM, replicate 1
[5] = 24 h, 10 µM, compound concentration 10 uM, replicate 2
[6] = 48 h, 1 µM, compound concentration 1 uM, replicate 1
[7] = 48 h, 1 µM, compound concentration 1 uM, replicate 2
[8] = 48 h, 10 µM, compound concentration 10 uM, replicate 1
[9] = 48 h, 10 µM, compound concentration 10 uM, replicate 2
[10] = 0 h, replicate number 1, timepoint 0 hours
[11] = 12 h, replicate number 1, timepoint 12 hours
[12] = 18 h, replicate number 1, timepoint 18 hours
[13] = 24 h, replicate number 1, timepoint 24 hours

O=C(O)c1ccc2cc(-c3ccc(O)c(C45CC6CC(CC(C6)C4)C5)c3)ccc2c1 [O-DEMETHYLATED ADAPALENE]
Population Mitochondria Different-Phenotype (%) [1, 4]: 0%
Population Mitotic Cells (%) [1, 4]: 42%
Population Normal (%) [1, 4]: 78%
Population Pyknosed Nuclei (%) [1, 4]: 29%
Population Tubulin-Different-Phenotype (%) [1, 4]: 44%
Total Cell Count [1, 4]: 113
Population Apoptotic (%) [1, 5]: 0%
Population Fragmented Nuclei (%) [1, 5]: 14%
Population Healthy Nuclei (%) [1, 5]: 81%
Population Hoechst High Intensity Objects (%) [1, 5]: 7%
Population Membrane Permeable-Phenotype (%) [1, 5]: 7%
Population Mitochondria Different-Phenotype (%) [1, 5]: 26%
Population Mitotic Cells (%) [1, 5]: 100%
Population Normal (%) [1, 5]: 92%
Population Pyknosed Nuclei (%) [1, 5]: 3%
Population Tubulin-Different-Phenotype (%) [1, 5]: 28%
Total Cell Count [1, 5]: 83
Population Apoptotic (%) [1, 6]: 78%
Population Fragmented Nuclei (%) [1, 6]: 61%
Population Healthy Nuclei (%) [1, 6]: 26%
Population Hoechst High Intensity Objects (%) [1, 6]: 43%
Population Membrane Permeable-Phenotype (%) [1, 6]: 2%
Population Mitochondria Different-Phenotype (%) [1, 6]: 15%
Population Mitotic Cells (%) [1, 6]: 21%
Population Normal (%) [1, 6]: 56%
Population Pyknosed Nuclei (%) [1, 6]: 12%
Population Tubulin-Different-Phenotype (%) [1, 6]: 5%
Total Cell Count [1, 6]: 267
Population Apoptotic (%) [1, 7]: 71%
Population Fragmented Nuclei (%) [1, 7]: 18%
Population Healthy Nuclei (%) [1, 7]: 71%
Population Hoechst High Intensity Objects (%) [1, 7]: 14%
Population Membrane Permeable-Phenotype (%) [1, 7]: 11%
Population Mitochondria Different-Phenotype (%) [1, 7]: 1%
Population Mitotic Cells (%) [1, 7]: 28%
Population Normal (%) [1, 7]: 85%
Population Pyknosed Nuclei (%) [1, 7]: 9%
Population Tubulin-Different-Phenotype (%) [1, 7]: 28%
Total Cell Count [1, 7]: 87
Population Apoptotic (%) [1, 8]: 85%
Population Fragmented Nuclei (%) [1, 8]: 52%
Population Healthy Nuclei (%) [1, 8]: 40%
Population Hoechst High Intensity Objects (%) [1, 8]: 20%
Population Membrane Permeable-Phenotype (%) [1, 8]: 35%
Population Mitochondria Different-Phenotype (%) [1, 8]: 0%
Population Mitotic Cells (%) [1, 8]: 14%
Population Normal (%) [1, 8]: 79%
Population Pyknosed Nuclei (%) [1, 8]: 7%
Population Tubulin-Different-Phenotype (%) [1, 8]: 35%
Total Cell Count [1, 8]: 116
Population Apoptotic (%) [1, 9]: 66%
Population Fragmented Nuclei (%) [1, 9]: 37%
Population Healthy Nuclei (%) [1, 9]: 58%
Population Hoechst High Intensity Objects (%) [1, 9]: 14%
Population Membrane Permeable-Phenotype (%) [1, 9]: 24%
Population Mitochondria Different-Phenotype (%) [1, 9]: 4%
Population Mitotic Cells (%) [1, 9]: 33%
Population Normal (%) [1, 9]: 85%
Population Pyknosed Nuclei (%) [1, 9]: 3%
Population Tubulin-Different-Phenotype (%) [1, 9]: 46%
Total Cell Count [1, 9]: 99
Growth Rate [2, 10]: 1
Growth Rate ([2]; 0 h, replicate number 2, timepoint 0 hours): 0
Growth Rate ([2]; 6 h, replicate number 1, timepoint 6 hours): 0
Growth Rate [2, 11]: 0
Growth Rate [2, 12]: 0
Growth Rate [2, 13]: 0
Growth Rate [3, 10]: 0
Growth Rate [3, 11]: 1
Growth Rate [3, 12]: 1
Growth Rate [3, 13]: 0
